The source of these data is ChEMBL document CHEMBL5352422, “Development of l-Dopa-containing diketopiperazines as blood-brain barrier shuttle” (Eur J Med Chem, 2022).

Calls of active or inactive are those of the source. The rule behind the calls is not given here. Where a SMILES comes first, the peptide text is derived from it. [ ]: non-standard residue; d: D form. Dopa = N[C@@H](Cc1ccc(O)c(O)c1)C(=O)O

A short description of data set [1]: Apparent permeability of the compound across apical side to basolateral side in human Caco-2 cells measured upto 180 mins by HPLC analysis. The class given is ADME, cell-based. Background: Passage across Caco-2 layers is used to estimate intestinal permeability.
Data set [2] in a line: Effective permeability of compound at 500 uM incubated for 18 hrs by […] method. It is filed as ADME. To be noted: read-out: Peff. In short, it runs like this: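 PAMPA-BBB: donor contained compound at 500 µM final in PBS pH 7.4 with 20% v/v MeOH. Incubated 18 h. Donor and acceptor concentrations measured by HPLC; effective permeability Pe (cm/s) calculated.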
Background: In PAMPA a lipid-coated filter parts donor from acceptor wells.

Data set [3] deals with PC-12. As to the kind of experiment: Inhibition of MPP+ induced GSH level in rat PC-12 cells at 50 uM preincubated with compound for 24 hrs followed by MPP+ treatment for 24 hrs by DTNB reagent based analysis. To be noted: time 48.0 hrs. The class given is functional, cell-based.
Data set [4] deals with PC-12. The experiment in a line: Inhibition of MPP+ induced ROS production in rat PC-12 cells at 50 uM preincubated with compound for 24 hrs followed by MPP+ treatment for 24 hrs by DCFH-DA staining based fluorescence method. The class given is functional, cell-based. To be noted: time 48.0 hrs.
The subject of data set [5] is PC-12. The experiment in a line: Upregulation of Gpx expression in MPP+ induced rat PC-12 cells at 50 nM pretreated with compound for 24 hrs followed by MPP+ stimulation and measured after 6 hrs. It is filed as functional, cell-based. The settings on record: time 30.0 hrs.
Data set [6] relates to PC-12. As to the kind of experiment: Upregulation of xCT expression in MPP+ induced rat PC-12 cells at 50 nM pretreated with compound for 24 hrs followed by MPP+ stimulation and measured after 6 hrs. The settings on record: time 30.0 hrs. The class given is functional, cell-based.

For the compound `COCCc1ccc(OCC(O)CNC(C)C)cc1` (stereo not given) [METOPROLOL], the apparent permeability from apical to basolateral (Papp A→B) at 3 h in data set [1] was 27.4 ×10⁻⁶ cm/s.
As to `COC(=O)[C@H](Cc1ccc(O)c(O)c1)NC(=O)[C@H](CCSC)NC(C)=O` (Ac-Met-[Dopa]-OMe), the Papp at 18 h, 500 µM in data set [2] was found to be 1.42 ×10⁻⁶ cm/s. Also, the Papp A→B at 3 h in data set [1] is 3.5 ×10⁻⁶ cm/s.
Regarding `NC(=O)N1c2ccccc2C=Cc2ccccc21` [CARBAMAZEPINE], the Papp A→B at 3 h in data set [1] turned out to be 50.3 ×10⁻⁶ cm/s.
Regarding `N[C@@H](Cc1ccc(O)c(O)c1)C(=O)O` [LEVODOPA], the inhibition entry in the data set with PC-12 [3] was “inactive”. Also, the inhibition entry with PC-12 [4] is “Active”. Moreover, the outcome in the data set on PC-12 [5] and in the data set on PC-12 [6] was Active. Also, in data set [2], the Papp at 18 h, 500 µM was determined as 0.75 ×10⁻⁶ cm/s. For the same compound, in data set [1], the Papp A→B at 3 h is 0.82 ×10⁻⁶ cm/s.

In general, Papp A→B refers to the apparent permeability from the apical to the basolateral side of a cell layer.
